How the values were obtained:
P388 [1] = assay: Antitumor activity against mouse P388 cells allografted in male CDF1 mouse assessed as disease cures by measuring 30-days host survival at 200 mg/kg, ip administered daily for 9 days as saline with Tween-80 solution starting 24 hrs after tumor inoculation relative to control; format: functional; details: route intraperitoneal
Method in brief: (§1)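 P388 ascitic cell inoculum given ip to CDF1 mice of the sex in each line. Nine daily ip doses in saline with Tween-80 as vehicle, starting 24 h after inoculation. Median survival time expressed as %T/C (>125 significant); "cure" defined as 30-day survival.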

Mus musculus [2] = assay: Toxicity in female CDF1 mouse allografted with mouse P388 cells assessed as animal survival at 100 mg/kg, ip administered daily for 9 days as saline with Tween-80 solution starting 24 hrs after tumor inoculation; format: organism-based; set-up: dose 100 mg/kg, route intraperitoneal; details: in vivo
Method in brief: (§2)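 P-388 leukemia ascitic fluid implanted ip. Compound dosed ip in saline with Tween-80 vehicle, once daily for nine doses from 24 h after tumor inoculation. Acute toxicity scored as toxicity-day survivors per group. Survival was followed up to 30 days, with 30-day survival counted as "cure". Follows NCI screening protocols.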

P388 [3] = assay: Antitumor activity against mouse P388 cells allografted in female CDF1 mouse assessed as disease cures by measuring 30-days host survival at 100 mg/kg, ip administered daily for 9 days as saline with Tween-80 solution starting 24 hrs after tumor inoculation relative to control; format: functional; details: route intraperitoneal; method in brief: as §1
Mus musculus [4] = assay: Toxicity in male CDF1 mouse allografted with mouse P388 cells assessed as animal survival at 50 mg/kg, ip administered daily for 9 days as saline with Tween-80 solution starting 24 hrs after tumor inoculation; format: organism-based; set-up: dose 50 mg/kg, route intraperitoneal; details: in vivo; method in brief: as §2
Mus musculus [5] = assay: Toxicity in female CDF1 mouse allografted with mouse P388 cells assessed as animal survival at 50 mg/kg, ip administered daily for 9 days as saline with Tween-80 solution starting 24 hrs after tumor inoculation; format: organism-based; set-up: dose 50 mg/kg, route intraperitoneal; details: in vivo; method in brief: as §2
P388 [6] = assay: Antitumor activity against mouse P388 cells allografted in male CDF1 mouse assessed as disease cures by measuring 30-days host survival at 50 mg/kg, ip administered daily for 9 days as saline with Tween-80 solution starting 24 hrs after tumor inoculation relative to control; format: functional; details: route intraperitoneal; method in brief: as §1
Mus musculus [7] = assay: Toxicity in female CDF1 mouse allografted with mouse P388 cells assessed as animal survival at 25 mg/kg, ip administered daily for 9 days as saline with Tween-80 solution starting 24 hrs after tumor inoculation; format: organism-based; set-up: dose 25 mg/kg, route intraperitoneal; details: in vivo; method in brief: as §2
P388 [8] = assay: Antitumor activity against mouse P388 cells allografted in female CDF1 mouse assessed as disease cures by measuring 30-days host survival at 25 mg/kg, ip administered daily for 9 days as saline with Tween-80 solution starting 24 hrs after tumor inoculation relative to control; format: functional; details: route intraperitoneal; method in brief: as §1
P388 [9] = assay: Antitumor activity against mouse P388 cells allografted in female CDF1 mouse assessed as change in body weight at 50 mg/kg, ip administered daily for 9 days as saline with Tween-80 solution starting 24 hrs after tumor inoculation; format: functional; details: route intraperitoneal
Method in brief: (§3)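 Ascitic fluid carrying P388 cells was inoculated ip. Compound was given ip in nine daily doses, starting 24 h after inoculation, in Klucel (hydroxypropylcellulose) suspension or in saline with Tween-80. Body-weight difference (treated minus control) was recorded on day 5. Survival was scored as %T/C of median survival time, and 30-day survival counted as cure.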

P388 [10] = assay: Antitumor activity against mouse P388 cells allografted in male CDF1 mouse assessed as disease cures by measuring 30-days host survival at 25 mg/kg, ip administered daily for 9 days as saline with Tween-80 solution starting 24 hrs after tumor inoculation relative to control; format: functional; details: route intraperitoneal; method in brief: as §1
P388 [11] = assay: Antitumor activity against mouse P388 cells allografted in male CDF1 mouse assessed as change in body weight at 50 mg/kg, ip administered daily for 9 days as saline with Tween-80 solution starting 24 hrs after tumor inoculation; format: functional; details: route intraperitoneal; method in brief: as §3
Mus musculus [12] = assay: Toxicity in male CDF1 mouse allografted with mouse P388 cells assessed as animal survival at 200 mg/kg, ip administered daily for 9 days as saline with Tween-80 solution starting 24 hrs after tumor inoculation; format: organism-based; set-up: dose 200 mg/kg, route intraperitoneal; details: in vivo; method in brief: as §2
P388 [13] = assay: Antitumor activity against mouse P388 cells allografted in female CDF1 mouse assessed as disease cures by measuring 30-days host survival at 50 mg/kg, ip administered daily for 9 days as saline with Tween-80 solution starting 24 hrs after tumor inoculation relative to control; format: functional; details: route intraperitoneal; method in brief: as §1
Mus musculus [14] = assay: Toxicity in male CDF1 mouse allografted with mouse P388 cells assessed as animal survival at 25 mg/kg, ip administered daily for 9 days as saline with Tween-80 solution starting 24 hrs after tumor inoculation; format: organism-based; set-up: dose 25 mg/kg, route intraperitoneal; details: in vivo; method in brief: as §2
Mus musculus [15] = assay: Toxicity in male CDF1 mouse allografted with mouse P388 cells assessed as animal survival at 400 mg/kg, ip administered daily for 9 days as saline with Tween-80 solution starting 24 hrs after tumor inoculation; format: organism-based; set-up: dose 400 mg/kg, route intraperitoneal; details: in vivo; method in brief: as §2
P388 [16] = assay: Antitumor activity against mouse P388 cells allografted in female CDF1 mouse assessed as change in body weight at 100 mg/kg, ip administered daily for 9 days as saline with Tween-80 solution starting 24 hrs after tumor inoculation; format: functional; details: route intraperitoneal; method in brief: as §3
P388 [17] = assay: Antitumor activity against mouse P388 cells allografted in female CDF1 mouse assessed as change in body weight at 25 mg/kg, ip administered daily for 9 days as saline with Tween-80 solution starting 24 hrs after tumor inoculation; format: functional; details: route intraperitoneal; method in brief: as §3
P388 [18] = assay: Antitumor activity against mouse P388 cells allografted in male CDF1 mouse assessed as change in body weight at 400 mg/kg, ip administered daily for 9 days as saline with Tween-80 solution starting 24 hrs after tumor inoculation; format: functional; details: route intraperitoneal; method in brief: as §3
P388 [19] = assay: Antitumor activity against mouse P388 cells allografted in male CDF1 mouse assessed as change in body weight at 100 mg/kg, ip administered daily for 9 days as saline with Tween-80 solution starting 24 hrs after tumor inoculation; format: functional; details: route intraperitoneal; method in brief: as §3
P388 [20] = assay: Antitumor activity against mouse P388 cells allografted in male CDF1 mouse assessed as change in body weight at 25 mg/kg, ip administered daily for 9 days as saline with Tween-80 solution starting 24 hrs after tumor inoculation; format: functional; details: route intraperitoneal; method in brief: as §3
P388 [21] = assay: Antitumor activity against mouse P388 cells allografted in male CDF1 mouse assessed as change in body weight at 200 mg/kg, ip administered daily for 9 days as saline with Tween-80 solution starting 24 hrs after tumor inoculation; format: functional; details: route intraperitoneal; method in brief: as §3
P388 [22] = assay: Antitumor activity against mouse P388 cells allografted in male CDF1 mouse assessed as disease cures by measuring 30-days host survival at 100 mg/kg, ip administered daily for 9 days as saline with Tween-80 solution starting 24 hrs after tumor inoculation relative to control; format: functional; details: route intraperitoneal; method in brief: as §1
P388 [23] = assay: Antitumor activity against mouse P388 cells allografted in male CDF1 mouse assessed as disease cures by measuring 30-days host survival at 400 mg/kg, ip administered daily for 9 days as saline with Tween-80 solution starting 24 hrs after tumor inoculation relative to control; format: functional; details: route intraperitoneal; method in brief: as §1
Mus musculus [24] = assay: Toxicity in male CDF1 mouse allografted with mouse P388 cells assessed as animal survival at 100 mg/kg, ip administered daily for 9 days as saline with Tween-80 solution starting 24 hrs after tumor inoculation; format: organism-based; set-up: dose 100 mg/kg, route intraperitoneal; details: in vivo; method in brief: as §2

O=C(NC1CCCCC1)OCc1c(COC(=O)NC2CCCCC2)c(-c2ccc(Cl)c(Cl)c2)n2c1CCC2 was tested, and the T/C (P388 [1]) was 91%, the Activity (Mus musculus [2]) was “Non-toxic” and the T/C (P388 [3]) was 212%. For the same compound, the Activity (Mus musculus [4]) was “Non-toxic”, the Activity (Mus musculus [5]) was “Non-toxic” and the T/C (P388 [6]) was 166%. The Activity (Mus musculus [7]) was “Non-toxic”, the T/C (P388 [8]) was 168% and the Activity (P388 [9]) was -2 g. The T/C (P388 [10]) was 150%, the Activity (P388 [11]) was -0.6 g and the Activity (Mus musculus [12]) was “Non-toxic”. The T/C (P388 [13]) was 174%, the Activity (Mus musculus [14]) was “Non-toxic” and the Activity (Mus musculus [15]) was “Non-toxic”. For the same compound, the Activity (P388 [16]) was -2.5 g, the Activity (P388 [17]) was -1.1 g and the Activity (P388 [18]) was -4 g. The Activity (P388 [19]) was -1.2 g, the Activity (P388 [20]) was -0.6 g and the Activity (P388 [21]) was -2.8 g. For the same compound, the T/C (P388 [22]) was 187%, the T/C (P388 [23]) was 79% and the Activity (Mus musculus [24]) was “Non-toxic”.

Source: ChEMBL document CHEMBL3244396, “Synthesis and antileukemic activity of 5-substituted 2,3-dihydro-6,7-bis(hydroxymethyl)-1H-pyrrolizine diesters” (J Med Chem, 1977)
